From PubChem BioAssay
Activity calls are given as the source filed them.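 How the source made its calls, unless noted: active means fluorescence slope after compound addition differing from the mean of all tested samples at 99.7% confidence, mostly higher but some lower; inactive means the rest.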

Assays:
[1] = inhibitors of TNFa-induced NFkB p65 translocation, primary screen, imaging, HUVEC, MLSMR starter and 10KST1 sets (AID 438;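 active means inhibition above 20% together with a positive visual image hit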;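 further: compound added about 3h40 before a 20 min TNFalpha stimulation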;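 on inhibition: signal is the nuclear over cytoplasmic p65 intensity ratio per well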); conditions: HUVEC TNFa-induced p65 nuclear translocation; cell count: measured here: nuclei count (cytotoxicity indicator), at 2.08 µM; inhibition: at 2 µM, stronger effect = higher value, 0% TNFa-plus-vehicle, 100% no-TNFa wells
[2] = inhibitors of E-selectin induction by TNFa, primary screen, imaging, HUVEC, immunofluorescence, MLSMR starter and 10KST1 sets (AID 487;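 active means visually confirmed hit in the image check and inhibition above 20%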;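 on inhibition: signal is fraction of cell area covered by stained E-selectin grains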;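 on nuclei count: 100% = median nuclei count of all wells on the same plate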); conditions: HUVEC TNFalpha-induced E-selectin immunofluorescence imaging, at 2 µM; inhibition: stronger effect = higher value; nuclei count: measured here: cell number, toxicity
[3] = DUSP6 inhibitors restoring Erk phosphorylation by chemical complementation, primary imaging in DUSP6-transfected HeLa (AID 609;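 active means compounds giving at least 50% inhibition in the cell-based MKP-3 phosphatase rescue imaging test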;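 on inhibition: phospho-Erk level distribution per well compared with pooled transfected vehicle control wells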); conditions: HeLa MKP-3 transfected, phospho-Erk imaging KS statistic, at 10 µM, cells stimulated with TPA for 15 min
[4] = target: Dual specificity protein phosphatase 6 (Homo sapiens) (UniProt Q16828); assay: as above; conditions: HeLa MKP-3 transfected, phospho-Erk imaging KS statistic; at 10 µM; stronger effect = higher value; cells stimulated with TPA for 15 min
[5] = target: Voltage-gated potassium channel subunit beta-2 (Rattus norvegicus) (UniProt P62483); assay: KvBeta enzyme negative modulators, primary screen, biochemical, NADPH fluorescence (AID 622;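 active means fluorescence slope higher than the sample average by over 3 SD, cut at about -0.22 in these data, passing the limit was not always enough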;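 further: slope of raw intensity against log time taken from 70 to 1610 s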); conditions: recombinant KvBeta, 4-cyanobenzaldehyde reduction, at 10 µM, stronger effect = higher value
[6] = target: Voltage-gated potassium channel subunit beta-2 (Rattus norvegicus) (UniProt P62483); assay: KvBeta positive modulators, primary screen, biochemical, NADPH fluorescence (AID 623;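 active means NADPH fluorescence slope more negative than the mean of all samples by about 3 SD, 99.7% confidence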;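 further: fluorescence intensity change per second fitted from 20 to 320 s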); conditions: Recombinant KvBeta, NADPH fluorescence decrease slope, 10 min; at 10 µM; stronger effect = lower value
[7] = target: Muscarinic acetylcholine receptor M4 (Homo sapiens) (UniProt P08173); assay: compounds altering M4/GIRK thallium flux, either direction, primary screen, M4 allosteric agonist project, cell-based, HEK293 M4/GIRK, BTC-AM (AID 625); conditions: at 10 µM, actives lie on both sides;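 further: thallium influx through GIRK channels coupled to M4 in HEK293 cells with BTC-AM dye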
How it was run: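 System: HEK293 cells with M4 receptor and GIRK channels | Incubation: Cells overnight at 37 °C, BTC-AM loading 1 h, reads 2 min total | Technique: Kinetic BTC-AM fluorescence sampled at 1 Hz, 10 s pre-addition baseline | Measure: Post-addition slope, 15–24 s, of baseline-normalized fluorescence | Control set: Carbachol positive, DMSO negative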

[8] = inhibitors of larval lipid processing in zebrafish, primary screen, whole organism, PED6 fluorescence, gall bladder and intestine (AID 686;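 active means a full or partial loss of lipid-probe fluorescence in the fish gall bladder, intestine or both, judged by eye; inactive means no fluorescence loss, or compound toxic to the fish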;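 further: larvae 5 to 7 days old with five fish per well; signal comes from phospholipase A2 cleavage of quenched PED6 carried via bile; overnight exposure to compound and PED6 before scoring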); conditions: Zebrafish larvae PED6 lipid processing, fluorescence scoring; screened at 20 µM (by protocol)
How it was run: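 Test system – live zebrafish larvae aged 5-7 days, whole organism · Buffer or medium – E3 fish medium · Reagent – quenched phospholipase substrate PED6, 100 nM final, ingested by larvae · Doses – 20 µM single dose · Incubation – overnight compound and PED6 incubation · Technique – visual fluorescence microscopy scoring of gall bladder, gut · Read-out basis – visual per-well fluorescence inhibition score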

[9] = inhibitors of Chlamydomonas gravitaxis, primary screen, whole organism, Chlamydomonas reinhardtii, WT vs cilia-less mutant, absorbance, 96-well (AID 463189;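 active means inhibition at or above 50% relative to wild type and mutant plate controls; inactive means inhibition below 50%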;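 further: 0% = wild type cc124 cells in DMSO and 100% = ciliumless bld1 mutant cells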); conditions: OD600 absorbance, 2 days, at 10 µM, stronger effect = higher value
[10] = measured here: cell density z-score
[11] = measured here: nuclear c-Myc green intensity z-score
[12] = measured here: nuclear pErk red intensity z-score, stronger effect = higher value

Muscarinic acetylcholine receptor M4 (Homo sapiens), sequence (P08173 whole entry, looked up): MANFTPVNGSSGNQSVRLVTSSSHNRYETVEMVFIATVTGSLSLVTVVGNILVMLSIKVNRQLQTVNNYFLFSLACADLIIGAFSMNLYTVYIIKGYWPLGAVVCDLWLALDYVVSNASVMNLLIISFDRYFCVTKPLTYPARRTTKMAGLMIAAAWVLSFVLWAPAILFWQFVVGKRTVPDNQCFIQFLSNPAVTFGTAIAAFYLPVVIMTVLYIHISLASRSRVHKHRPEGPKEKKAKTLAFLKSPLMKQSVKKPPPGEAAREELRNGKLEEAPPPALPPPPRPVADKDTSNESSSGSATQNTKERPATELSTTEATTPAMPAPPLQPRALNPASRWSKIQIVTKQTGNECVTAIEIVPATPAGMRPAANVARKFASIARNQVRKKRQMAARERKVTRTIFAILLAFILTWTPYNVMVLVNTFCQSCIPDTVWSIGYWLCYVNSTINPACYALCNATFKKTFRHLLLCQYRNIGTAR
Voltage-gated potassium channel subunit beta-2 (Rattus norvegicus), sequence (P62483 whole entry, looked up): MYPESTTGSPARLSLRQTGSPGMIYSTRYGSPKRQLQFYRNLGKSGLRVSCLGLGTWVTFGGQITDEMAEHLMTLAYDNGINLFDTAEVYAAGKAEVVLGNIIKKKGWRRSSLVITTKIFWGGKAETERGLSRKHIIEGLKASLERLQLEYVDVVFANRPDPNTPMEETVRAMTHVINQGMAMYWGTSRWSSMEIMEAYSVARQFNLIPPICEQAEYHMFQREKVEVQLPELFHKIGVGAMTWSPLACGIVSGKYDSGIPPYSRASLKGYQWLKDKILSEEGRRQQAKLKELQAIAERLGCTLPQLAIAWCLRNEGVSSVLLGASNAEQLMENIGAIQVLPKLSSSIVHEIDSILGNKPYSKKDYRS
Dual specificity protein phosphatase 6 (Homo sapiens), sequence (Q16828 whole entry, looked up): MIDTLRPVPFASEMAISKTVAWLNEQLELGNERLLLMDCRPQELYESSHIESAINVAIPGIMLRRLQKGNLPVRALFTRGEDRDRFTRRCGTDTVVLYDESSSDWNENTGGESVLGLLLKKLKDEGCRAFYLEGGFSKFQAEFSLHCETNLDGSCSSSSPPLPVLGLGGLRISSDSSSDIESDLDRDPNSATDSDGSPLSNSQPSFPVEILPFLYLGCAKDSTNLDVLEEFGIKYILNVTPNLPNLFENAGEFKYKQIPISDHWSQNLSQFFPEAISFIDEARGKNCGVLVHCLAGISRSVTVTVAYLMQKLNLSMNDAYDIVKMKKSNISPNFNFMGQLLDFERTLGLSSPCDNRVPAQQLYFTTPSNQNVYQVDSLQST

| SMILES | cell count [1] | inhibition [1] | inhibition [2] | nuclei count [2] | z-score [3, 10] | z-score [3, 11] | z-score [3, 12] | inhibition [4] | fluorescence slope [5] | NADPH fluorescence slope [6] | fluorescence slope [7] | outcome [8] | inhibition [9] |
| --- | --- | --- | --- | --- | --- | --- | --- | --- | --- | --- | --- | --- | --- |
| CN1CCN(c2c3c(c(C#N)c4nc5ccccc5n24)CCCC3)CC1 | 514 | 0.8% (inactive) | -60.7% (inactive) | 130% | 1.3 | -0.661 | -1.13 | 5.95% (inactive) | -0.35 (inactive) | -3.3e-05 (inactive) | 0.00748 (inactive) | inactive | -10.8% (inactive) |
| c1ccc2c(c1)[nH]c1c(N3CCN(C4CCCCC4)CC3)ncnc12 | 601 | -21% (inactive) | -59.2% (inactive) | 172% | 0.663 | -1.44 | -1.01 | 27.4% (inactive) | -0.169 (inactive) | -1.6e-05 (inactive) | 0.00557 (inactive) | inactive | 18.4% (inactive) |
| CCOC(=O)c1c(C)n(C)c2ccc(OC)c(NC(=O)CN3CCC4(CC3)OCCO4)c12 | 690 | -4.9% (inactive) | -157% (inactive) | 178% | 0.288 | 0.471 | 0.00411 | -10.1% (inactive) | -0.44 (inactive) | -4.5e-05 (inactive) | 0.00438 (inactive) | inactive | -0.554% (inactive) |
| COC(=O)c1ccc(C2/C(=C(\O)c3cccc(OC)c3)C(=O)C(=O)N2CCCN(C)C)cc1 (stereo unspecified) | 632 | -19.7% (inactive) | -82.8% (inactive) | 145% | 0.797 | -1.05 | -0.8 | 7.21% (inactive) | -0.524 (inactive) | -1.5e-05 (inactive) | 0.006 (inactive) | inactive | 20.5% (inactive) |
| N#Cc1cccc(-n2c(-c3ccccc3)nnc2-c2ccccc2)c1C#N | 587 | -2.7% (inactive) | -7.1% (inactive) | 99.3% | -3.17 | 1.25 | 1.22 | -7.86% (inactive) | -0.508 (inactive) | -6.3e-05 (inactive) | 0.00624 (inactive) | inactive | 6.01% (inactive) |
| CCc1nc(NC2CCCCC2)c(C#N)c2c1COC(C)(C)C2 | 573 | -9.3% (inactive) | -95.5% (inactive) | 153% | 0.843 | -0.37 | -0.579 | 29.5% (inactive) | -0.475 (inactive) | -2.5e-05 (inactive) | 0.00603 (inactive) | inactive; toxic | -1.73% (inactive) |
| CNC(=O)CCn1nc(-c2ccccc2)c2ccccc2c1=O | 737 | -2.4% (inactive) | -67.9% (inactive) | 156% | 1.04 | -1.35 | -0.0887 | 11.4% (inactive) | -0.455 (inactive) | -2.4e-05 (inactive) | 0.00449 (inactive) | inactive | 10.7% (inactive) |
| CCOC(=O)c1c(-c2cccs2)csc1NC(=O)c1ccncc1 | 469 | -0.7% (inactive) | -21.4% (inactive) | 128% | 0.172 | 0.303 | -0.644 | 4.37% (inactive) | -0.308 (inactive) | -2.8e-05 (inactive) | 0.00693 (inactive) | inactive | 12.5% (inactive) |
| CCCCC(=O)NC(Nc1ccc(C)cn1)(C(=O)OCC)C(F)(F)F (stereo unspecified) | 651 | -16.3% (inactive) | -59% (inactive) | 156% | 0.317 | -1.54 | 1.99 | 1.63% (inactive) | -0.481 (inactive) | -4.4e-05 (inactive) | 0.00419 (inactive) | inactive | -0.324% (inactive) |
| CN(CCCCCC(=O)/C=N/O)Cc1ccccc1 | 673 | -7.2% (inactive) | -29.9% (inactive) | 182% | -0.259 | -0.553 | -0.0581 | -9.53% (inactive) | -0.493 (inactive) | -9.8e-05 (inactive) | 0.00525 (inactive) | inactive | 23.8% (inactive) |
| CCCOc1ccc(C2/C(=C(/O)c3ccccc3)C(=O)C(=O)N2CCCN(C)C)cc1OC (stereo unspecified) | 399 | -2.9% (inactive) | -92.3% (inactive) | 157% | 0.261 | -0.731 | -0.508 | 18.2% (inactive) | -0.463 (inactive) | -0.000127 (inactive) | 0.00492 (inactive) | inactive | 26.4% (inactive) |
| CCOC(=O)c1[nH]c2ccc(C)cc2c1N | 678 | -29.2% (inactive) | -53.9% (inactive) | 207% | -1.62 | 0.0814 | 1.41 | -5.95% (inactive) | -0.46 (inactive) | -4.7e-05 (inactive) | 0.00561 (inactive) | inactive | -1.56% (inactive) |
| Cc1ccc(CNc2oc(COc3ccccc3Cl)nc2C#N)cc1 | 402 | -2.8% (inactive) | -40.3% (inactive) | 82.6% | -0.405 | -0.319 | -0.994 | 4.37% (inactive) | -0.387 (inactive) | 2.1e-06 (inactive) | 0.00728 (inactive) | inactive | 28.6% (inactive) |
| CCOC(=O)C(C(=O)OCC)N(C#N)c1nc(SC)nc(N(C)C)n1 | 607 | -2.8% (inactive) | 42.8% (inactive) | 86.4% | -3.26 | 2.37 | 4.3 | 33.3% (inactive) | -0.457 (inactive) | -5e-05 (inactive) | 0.00538 (inactive) | inactive | -15.2% (inactive) |
| C/C(=N/n1cnnc1)c1cccnc1 | 541 | 1.3% (inactive) | -130% (inactive) | 140% | 0.514 | -0.833 | -1.29 | 3.42% (inactive) | -0.448 (inactive) | -0.000104 (inactive) | 0.00412 (inactive) | inactive | -7.67% (inactive) |
| COc1ccc(/C(O)=C2\C(=O)C(=O)N(CCN(C)C)C2c2cccc(OC)c2OC)cc1Cl (stereo unspecified) | 629 | -9.8% (inactive) | -43.6% (inactive) | 170% | -0.541 | -0.411 | -0.226 | 11.4% (inactive) | -0.443 (inactive) | -3.1e-05 (inactive) | 0.00451 (inactive) | inactive | 10.3% (inactive) |
| CCOC(=O)c1[nH]c2cc3c(cc2c1NC(=O)CN1CC(C)CC(C)C1)OCO3 (stereo unspecified) | 527 | 1.2% (inactive) | 5.3% (inactive) | 167% | 0.5 | -1.18 | -0.714 | 9.91% (inactive) | -0.329 (inactive) | -8.9e-06 (inactive) | 0.00584 (inactive) | inactive | -3.44% (inactive) |
| Cc1ccc(Cn2ncc3c(N4CCOCC4)ncnc32)cc1 | 551 | -1.3% (inactive) | -9.4% (inactive) | 152% | 0.711 | -0.178 | 0.142 | 7.93% (inactive) | -0.363 (inactive) | -3.8e-05 (inactive) | 0.00641 (inactive) | inactive | -4.03% (inactive) |
| O=C1CC(C(=O)O)c2ccccc2N1 (stereo unspecified) | 589 | 5.9% (inactive) | -180% (inactive) | 135% | 0.749 | 0.0521 | -0.602 | 15.4% (inactive) | -0.465 (inactive) | -0.000133 (inactive) | 0.00465 (inactive) | inactive | 6% (inactive) |
| O=C1C(=O)N(Cc2cccnc2)C(c2ccccn2)/C1=C(/O)c1ccc(F)cc1 (stereo unspecified) | 327 | -1.1% (inactive) | -58.9% (inactive) | 98% | 1.24 | 1.4 | -0.331 | -0.624% (inactive) | -0.462 (inactive) | -3.7e-05 (inactive) | 0.00549 (inactive) | inactive | -9.85% (inactive) |
| CC1(C)Cc2c(c(-c3ccco3)[nH]c(=O)c2C#N)CS1 | 706 | -0.5% (inactive) | -101% (inactive) | 143% | 0.203 | 0.427 | 1.52 | -11.5% (inactive) | -0.388 (inactive) | -9.3e-05 (inactive) | 0.00494 (inactive) | inactive | 3.67% (inactive) |
| CCSc1nnc(NC(=O)NCC(F)(F)F)s1 | 580 | -4.9% (inactive) | 31.5% (inactive) | 96.4% | 1.02 | -0.999 | -0.913 | 9.07% (inactive) | -0.469 (inactive) | -3.9e-05 (inactive) | 0.00649 (inactive) | inactive | -11.4% (inactive) |
| Cc1cccc(-c2nc(C#N)c(NC3CCCCC3)o2)c1 | 373 | -5.1% (inactive) | -71.9% (inactive) | 134% | 1.1 | -0.201 | -0.602 | 9.82% (inactive) | -0.492 (inactive) | -0.000119 (inactive) | 0.00501 (inactive) | inactive | -0.036% (inactive) |
| CCCC1C(c2ccc(OC)cc2)C(C#N)(C#N)C2(C#N)CC1(N)NC2=O (stereo unspecified) | 369 | -0.7% (inactive) | -28.9% (inactive) | 84.9% | -2.59 | 2.42 | -0.136 | -2.69% (inactive) | -0.495 (inactive) | 3.3e-05 (inactive) | 0.00515 (inactive) | inactive | -15.7% (inactive) |
| Cn1c(OCc2cccnc2)nc2c1c(=O)n(Cc1ccc(Br)cc1)c(=O)n2C | 723 | -15.3% (inactive) | -75% (inactive) | 172% | -1.07 | -0.35 | 0.344 | -5.95% (inactive) | -0.475 (inactive) | -4e-05 (inactive) | 0.00549 (inactive) | inactive | 32.6% (inactive) |
| Cc1cc(=O)oc(C)c1C(=O)NC1CC(C)(C)NC(C)(C)C1 | 688 | -8.3% (inactive) | -70.2% (inactive) | 160% | -0.541 | 0.659 | 0.228 | -10.1% (inactive) | -0.463 (inactive) | -1.7e-05 (inactive) | 0.00552 (inactive) | inactive | 6.56% (inactive) |
| CCCCc1nc(N2CCOCC2)c(C#N)c2c1CCCC2 | 559 | -11.7% (inactive) | -89.9% (inactive) | 141% | 0.356 | 0.825 | 0.364 | -15.1% (inactive) | -0.449 (inactive) | -0.000117 (inactive) | 0.00395 (inactive) | inactive | 11.9% (inactive) |
